Assay results: ChEMBL document CHEMBL1152744, “Select pyrimidinones inhibit the propagation of the malarial parasite, Plasmodium falciparum” (Bioorg Med Chem, 2009)

How the values were obtained:
Plasmodium falciparum [1] = experiment: Antimalarial activity against chloroquine-resistant Plasmodium falciparum Dd2 infected human erythrocytes after 72 hrs by [3H]hypoxanthine uptake; assay type: functional, organism-based
Summary of the method: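 Asexual blood-stage P. falciparum Dd2 (chloroquine-resistant) in human erythrocytes, exposed to compound for 72 h, with [3H]hypoxanthine added for the last 24 h. Dose-response series were run, and IC50 was calculated by linear regression on the linear portions of plotted uptake values. Chloroquine was included as an internal control.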

[2] = molecular target: Heat shock 70 kDa protein (Plasmodium falciparum) (UniProt P11144); experiment: Inhibition of Plasmodium falciparum Hsp70 ATPase activity assessed as residual enzyme activity at 300 uM relative to control
Sequence of Heat shock 70 kDa protein (Plasmodium falciparum) (P11144 whole entry): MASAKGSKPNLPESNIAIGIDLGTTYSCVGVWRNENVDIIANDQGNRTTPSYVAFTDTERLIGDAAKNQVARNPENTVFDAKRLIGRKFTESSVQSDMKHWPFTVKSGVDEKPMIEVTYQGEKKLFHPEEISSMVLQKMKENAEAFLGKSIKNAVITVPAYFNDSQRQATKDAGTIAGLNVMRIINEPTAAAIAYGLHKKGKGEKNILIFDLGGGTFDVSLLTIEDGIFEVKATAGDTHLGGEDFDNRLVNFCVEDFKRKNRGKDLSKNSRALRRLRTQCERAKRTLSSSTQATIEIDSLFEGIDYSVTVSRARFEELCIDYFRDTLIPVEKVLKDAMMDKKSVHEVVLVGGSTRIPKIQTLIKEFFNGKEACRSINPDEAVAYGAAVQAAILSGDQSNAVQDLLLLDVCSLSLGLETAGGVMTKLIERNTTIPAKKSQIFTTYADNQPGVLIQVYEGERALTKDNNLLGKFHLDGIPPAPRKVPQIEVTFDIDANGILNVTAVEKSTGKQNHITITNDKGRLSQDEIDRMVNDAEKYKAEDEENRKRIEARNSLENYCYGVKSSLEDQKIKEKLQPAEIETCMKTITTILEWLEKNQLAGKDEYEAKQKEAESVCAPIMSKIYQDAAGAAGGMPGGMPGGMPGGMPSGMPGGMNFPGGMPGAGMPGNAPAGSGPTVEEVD
Summary of the method: (§1)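 Steady-state ATPase assay with P. falciparum Hsp70, yeast Ssa1 or human Hsp70. Compound at 300 μM final; activity standardized to an equal volume of DMSO, set to 1. Values are means of 6 independent experiments, ±SD where shown.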

[3] = molecular target: Heat shock protein SSA1 (Saccharomyces cerevisiae S288c) (UniProt P10591); experiment: Inhibition of Saccharomyces cerevisiae Ssa1 ATPase activity assessed as residual enzyme activity at 300 uM relative to control; summary of the method: as §1
Sequence of Heat shock protein SSA1 (Saccharomyces cerevisiae S288c) (P10591 whole entry): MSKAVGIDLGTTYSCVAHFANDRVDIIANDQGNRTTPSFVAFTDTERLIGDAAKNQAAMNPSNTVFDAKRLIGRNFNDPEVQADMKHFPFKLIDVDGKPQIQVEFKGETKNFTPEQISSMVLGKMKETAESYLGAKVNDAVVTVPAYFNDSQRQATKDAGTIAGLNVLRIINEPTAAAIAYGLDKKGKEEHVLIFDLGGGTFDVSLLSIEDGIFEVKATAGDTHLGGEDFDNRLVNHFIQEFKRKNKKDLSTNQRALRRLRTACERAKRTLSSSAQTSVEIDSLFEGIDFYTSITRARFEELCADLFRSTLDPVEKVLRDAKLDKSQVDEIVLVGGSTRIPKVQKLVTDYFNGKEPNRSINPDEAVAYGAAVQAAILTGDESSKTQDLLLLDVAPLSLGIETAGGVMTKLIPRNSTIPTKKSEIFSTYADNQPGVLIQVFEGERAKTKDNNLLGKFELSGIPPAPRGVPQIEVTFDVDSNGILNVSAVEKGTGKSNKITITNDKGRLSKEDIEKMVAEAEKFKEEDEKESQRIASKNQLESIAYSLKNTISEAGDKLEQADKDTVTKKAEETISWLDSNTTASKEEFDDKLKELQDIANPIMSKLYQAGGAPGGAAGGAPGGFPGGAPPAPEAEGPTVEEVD

[4] = molecular target: Heat shock 70 kDa protein 1A (Homo sapiens) (UniProt P0DMV8); experiment: Inhibition of human HSPA1A ATPase activity assessed as residual enzyme activity at 300 uM relative to control; summary of the method: as §1
Sequence of Heat shock 70 kDa protein 1A (Homo sapiens) (P0DMV8 2-641 limits assumed): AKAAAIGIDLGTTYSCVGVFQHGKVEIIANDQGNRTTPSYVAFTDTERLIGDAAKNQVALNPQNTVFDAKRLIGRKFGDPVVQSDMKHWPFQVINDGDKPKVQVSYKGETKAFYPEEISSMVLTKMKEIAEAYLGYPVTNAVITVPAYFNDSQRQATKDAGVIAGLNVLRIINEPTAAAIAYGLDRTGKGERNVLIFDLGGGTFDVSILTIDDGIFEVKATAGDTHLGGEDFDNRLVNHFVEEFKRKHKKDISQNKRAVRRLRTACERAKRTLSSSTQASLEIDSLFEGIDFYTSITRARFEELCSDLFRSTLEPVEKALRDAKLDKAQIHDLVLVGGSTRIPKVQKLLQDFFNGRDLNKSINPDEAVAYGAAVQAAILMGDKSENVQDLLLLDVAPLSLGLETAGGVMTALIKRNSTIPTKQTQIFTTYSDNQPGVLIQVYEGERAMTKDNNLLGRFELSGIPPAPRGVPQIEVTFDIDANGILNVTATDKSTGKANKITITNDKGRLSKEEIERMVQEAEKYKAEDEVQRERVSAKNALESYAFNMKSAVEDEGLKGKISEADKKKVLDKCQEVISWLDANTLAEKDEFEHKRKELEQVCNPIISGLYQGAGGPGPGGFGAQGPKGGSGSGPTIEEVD

[5] = Cytotoxicity against human HepG2 cells; assay type: cell-based
Summary of the method: (§2)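 GI50 measured in HepG2 hepatocellular carcinoma and WI-38 embryonic diploid lung cells, calculated relative to a DMSO (negative) control.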

[6] = Cytotoxicity against human WI38 cells; assay type: cell-based, WI-38; summary of the method: as §2
Plasmodium falciparum [7] = experiment: Antimalarial activity against chloroquine-resistant Plasmodium falciparum Dd2 infected human erythrocytes at 5 uM after 72 hrs as inhibition of [3H]hypoxanthine uptake; assay type: functional
Summary of the method: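 Single-point screen of Dd2 asexual blood stages in human red cells at final concentrations of 1 μM and 5 μM, with 72 h drug exposure and [3H]hypoxanthine pulse over the final 24 h. Read-out was percent inhibition of label uptake. Compounds giving >50% inhibition at 5 μM were re-screened.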

Plasmodium falciparum [8] = experiment: Effect on Plasmodium falciparum Hsp70 ATPase activity assessed as fold change in Kcat at 100 uM relative to control
Summary of the method: (§3)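 Single-turnover ATPase assay measuring kCAT of recombinant P. falciparum Hsp70 (E. coli Rosetta 2, Ni-chelate then Q-Sepharose purified), yeast Ssa1, or human HSPA1A (E. coli-expressed, untagged or His6). Optional J-domain partners: Hlj1 1.1 μM; Ydj1 0.045 μM with Ssa1, 0.9 μM with Pf or human Hsp70. Compound at 100 μM final; activity expressed as a fraction of the DMSO-only reaction under the same conditions, set to 1.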

Plasmodium falciparum [9] = experiment: Effect on Plasmodium falciparum Hsp70 ATPase activity assessed as fold change in Kcat at 100 uM in presence of J-domain containing yeast HlJ1 co-chaperone relative to control; summary of the method: as §3
[10] = molecular target: Heat shock protein SSA1 (Saccharomyces cerevisiae S288c) (UniProt P10591); experiment: Effect on Saccharomyces cerevisiae Ssa1 ATPase activity assessed as fold change at 100 uM in Kcat relative to control; summary of the method: as §3
[11] = molecular target: Heat shock protein SSA1 (Saccharomyces cerevisiae S288c) (UniProt P10591); experiment: Effect on Saccharomyces cerevisiae Ssa1 ATPase activity assessed as fold change in Kcat at 100 uM in presence of J-domain containing yeast HlJ1 co-chaperone relative to control; summary of the method: as §3
[12] = molecular target: Heat shock 70 kDa protein 1A (Homo sapiens) (UniProt P0DMV8); experiment: Effect on human HSPA1A ATPase activity assessed as fold change in Kcat at 100 uM relative to control; summary of the method: as §3
[13] = molecular target: Heat shock 70 kDa protein 1A (Homo sapiens) (UniProt P0DMV8); experiment: Effect on human HSPA1A ATPase activity assessed as fold change in Kcat at 100 uM in presence of J-domain containing Hdj1 co-chaperone relative to control
[14] = molecular target: Heat shock protein SSA1 (Saccharomyces cerevisiae S288c) (UniProt P10591); experiment: Effect on Saccharomyces cerevisiae Ssa1 ATPase activity assessed as fold change in Kcat at 100 uM in presence of J-domain containing yeast Ydj1 co-chaperone relative to control; summary of the method: as §3
[15] = molecular target: Heat shock 70 kDa protein 1A (Homo sapiens) (UniProt P0DMV8); experiment: Effect on human HSPA1A ATPase activity assessed as fold change in Kcat at 100 uM presence of J-domain containing yeast Ydj1 co-chaperone relative to control; summary of the method: as §3
[16] = molecular target: Heat shock 70 kDa protein 1A (Homo sapiens) (UniProt P0DMV8); experiment: Inhibition of human Hsp70 ATPase activity assessed as reduction of rate of ATP hydrolysis; set-up: scale not given: the % may be the effect or the level left
[17] = molecular target: Heat shock protein SSA1 (Saccharomyces cerevisiae) (UniProt P10591); experiment: Effect on yeast Hsp70 Ssa1 ATPase activity assessed as fold change in Kcat at 100 uM relative to control

| SMILES | IC50 (Plasmodium falciparum [1]) | fold change (FC) [2] | fold change (FC) [3] | fold change (FC) [4] | GI50 [5] | GI50 [6] | inhibition at 5 µM (Plasmodium falciparum [7]) | fold change (FC) (Plasmodium falciparum [8]) | fold change (FC) (Plasmodium falciparum [9]) | fold change (FC) [10] | fold change (FC) [11] | fold change (FC) [12] | fold change (FC) [13] | fold change (FC) [14] | fold change (FC) [15] | Activity [16] | fold change (FC) [17] |
| --- | --- | --- | --- | --- | --- | --- | --- | --- | --- | --- | --- | --- | --- | --- | --- | --- | --- |
| COC(=O)C1=C(Cc2ccccc2)NC(=O)NC1c1ccc2ccccc2c1 (configuration not stated) | 300 nM | 1 | 1.2 | 0.7 | > 10000 nM | > 10000 nM | > 50% | 1.4 | -1.2 | 2 | -1.2 | 1.3 | 2.5 | -1.3 | -1.2 | 30% | 2 |
| CCOC(=O)C1=C(C)N(CCCC(=O)NCCn2c(-c3ccccc3)cc(C(=O)OC)c2C)C(=O)NC1c1ccc([N+](=O)[O-])cc1 (configuration not stated) | 30 nM | 1.02 | 0.89 | 0.8 | > 10000 nM | > 10000 nM | > 50% | 3.7 | 1.5 | -1.3 | -1.6 | 2 | 4.3 | -1.6 | -1.2 | – | -1.3 |
| CC(=O)O[C@H]1C(=O)[C@@]2(C)[C@H]([C@H](OC(=O)c3ccccc3)[C@]3(O)C[C@H](OC(=O)[C@H](O)[C@@H](NC(=O)c4ccccc4)c4ccccc4)C(C)=C1C3(C)C)[C@]1(OC(C)=O)CO[C@@H]1C[C@@H]2O [PACLITAXEL] | – | – | – | – | 1 nM | 13.7 nM | – | – | – | – | – | – | – | – | – | – | – |
| CCOC(=O)C1=C(C)N(CCCCCC(=O)O)C(=O)NC1c1cccc([N+](=O)[O-])c1 (configuration not stated) | 1600 nM | 1.01 | 0.93 | 0.85 | > 10000 nM | > 10000 nM | > 50% | 1.8 | -1.1 | 1.3 | 1 | 1.4 | 1.1 | 1.1 | -1.3 | – | 1.3 |
| CCCCN1C(=O)NC(c2ccc(OC)cc2)C(C(=O)OCc2ccccc2)=C1C (configuration not stated) | 200 nM | 0.92 | 0.95 | 0.8 | > 10000 nM | > 10000 nM | > 50% | 7.2 | -1.1 | 2.3 | 1 | 4.5 | 4.5 | -1.1 | 1.1 | – | – |
| COC(=O)c1cc(-c2ccccc2)n(CCNC(=O)CCCCCN2C(=O)NC(c3ccc(-c4ccccc4)cc3)C(C(=O)OCc3ccccc3)=C2C)c1C (configuration not stated) | 50 nM | 1.01 | 1.2 | 0.72 | > 10000 nM | > 10000 nM | > 50% | 2.7 | -1.1 | 13.3 | -6.5 | 3.5 | 5.3 | -1.7 | 1.5 | 30% | – |
| CC1=C(C(=O)OCc2ccccc2)C(c2ccc([N+](=O)[O-])cc2)NC(=O)N1CCCC(=O)N(CCN1CCOCC1)C(C(=O)NC(C)(C)C)c1ccc(-c2ccccc2)cc1 (configuration not stated) | 800 nM | 0.72 | 0.75 | 0.82 | > 10000 nM | > 10000 nM | > 50% | 2.2 | 1.4 | 1.2 | 1 | 2 | 2.9 | -1.5 | -1.1 | – | 1.2 |
| CCCCNC(=O)C(c1ccc(-c2ccccc2)cc1)N(CCN1CCOCC1)C(=O)CCCCCN1C(=O)NC(c2ccc([N+](=O)[O-])cc2)C(C(=O)OCc2ccccc2)=C1C (configuration not stated) | 200 nM | 0.73 | 1 | 0.74 | > 10000 nM | > 10000 nM | > 50% | 2.3 | -1.3 | -1.6 | -1.1 | 1 | 4.7 | -2.6 | 1 | – | -1.6 |
| CCCCCCN(C(=O)CCCCCN1C(=O)NC(c2ccc(-c3ccccc3)cc2)C(C(=O)OCc2ccccc2)=C1C)C(C(=O)NCCCC)C1CCCCC1 (configuration not stated) | 1100 nM | 0.74 | 0.97 | 0.95 | > 10000 nM | > 10000 nM | > 50% | 2.9 | -1.5 | -1.7 | 1.2 | 2.3 | 2.8 | -1.3 | 1.1 | – | -1.7 |
| CCOC(=O)C1=C(C)N(Cc2ccccc2)C(=O)NC1c1ccccc1OS(=O)(=O)c1ccccc1[N+](=O)[O-] (configuration not stated) | 100 nM | 0.99 | 1.1 | 0.74 | > 10000 nM | > 10000 nM | > 50% | 6.5 | 1.4 | 2.1 | 1 | 3.6 | 3.5 | -1.3 | -1.2 | 30% | 2.1 |
